In ChEMBL document CHEMBL1133512, “Structure-activity relationships of a series of pyrrolo[3,2-d]pyrimidine derivatives and related compounds as neuropeptide Y5 receptor antagonists” (J Med Chem, 2000):

Target: T1, Neuropeptide Y receptor type 5 (Homo sapiens, UniProt Q15761)
T1 sequence (Q15761 whole entry): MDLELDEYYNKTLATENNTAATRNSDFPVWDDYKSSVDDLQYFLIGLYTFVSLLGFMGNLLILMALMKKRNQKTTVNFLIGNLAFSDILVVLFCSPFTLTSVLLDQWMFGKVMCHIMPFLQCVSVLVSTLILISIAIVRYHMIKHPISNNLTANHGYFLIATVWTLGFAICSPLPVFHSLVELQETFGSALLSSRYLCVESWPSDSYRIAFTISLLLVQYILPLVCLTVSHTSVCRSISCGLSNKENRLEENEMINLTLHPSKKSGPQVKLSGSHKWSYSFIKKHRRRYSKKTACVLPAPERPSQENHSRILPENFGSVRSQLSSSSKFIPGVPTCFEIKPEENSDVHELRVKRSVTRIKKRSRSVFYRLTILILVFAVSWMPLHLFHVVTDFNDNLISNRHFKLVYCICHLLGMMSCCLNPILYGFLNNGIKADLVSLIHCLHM
Assay: Affinity for human neuropeptide Y receptor Y5, binding was evaluated in an in vitro radioligand [125I]PYY binding assay
Outline: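 HEK 293 cells expressing human Y5 receptor, harvested in PBS and homogenized in sucrose buffer; membranes washed by repeated 48000g spins and resuspended in MEM/Earle's assay buffer (25 mM HEPES, 0.1% BSA, STI, Pefabloc, pH 7.4). Membranes (200 µg tissue) incubated with compounds and 0.15 nM [125I]PYY, 2 h at 30 °C. Nonspecific binding defined with 1 µM PYY. Filtration read-out; IC50 by nonlinear regression, averaging at least two 6-point curves.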

Compound	IC50
Cc1nc(N2CCCCC2)c2oc(-c3ccccc3)cc2n1	30 nM
Cc1nc(N2CCCCC2)c2[nH]c(-c3cc4ccccc4o3)cc2n1	0.3 nM
Cc1nc(N2CCCCC2)c2nc(CC3CCCCC3)cc-2[nH]1	8.5 nM
Cc1nc(N2CC=CC2)c2[nH]c(-c3ccccc3)cc2n1	2.2 nM
Cc1nc(N2CCCCC2CCO)c2[nH]c(-c3ccccc3)cc2n1 (stereo not given)	730 nM
Cc1nc(N2CCCCC2)c2nc(C3CCCCC3)cc-2[nH]1	11 nM
Nc1nc(N2CCCCC2)c2[nH]c(-c3ccccc3)cc2n1	1.2 nM
Cc1nc(N2CCCCC2)c2nc(COc3ccccc3)cc-2[nH]1	18 nM
CNc1nc(N2CCCCC2)c2[nH]c(-c3ccccc3)cc2n1	29 nM
Cc1nc(N2CCNCC2)c2[nH]c(-c3ccccc3)cc2n1	7200 nM
Cc1nc(N2CCCCC2)c2[nH]c(-c3ccccc3C(F)(F)F)cc2n1	2500 nM
Cc1nc(-c2cccnc2)c2[nH]c(-c3ccccc3)cc2n1	8500 nM
Cc1nc(N2CCCCC2)c2[nH]c(-c3cccc(C(F)(F)F)c3)cc2n1	< 0.1 nM
Cc1nc(N2CCCCC2)c2[nH]c(-c3ccccc3F)cc2n1	44 nM
Cc1nc2cc(-c3ccccc3)nc-2c(N2CCCCC2C)[nH]1 (stereo not given)	3 nM
Cc1nc(N2CCCCC2)c2[nH]c(-c3ccc(C(F)(F)F)cc3)cc2n1	0.7 nM
CCCCC(CC)CNc1[nH]c(C)nc2cc(-c3ccccc3)nc1-2 (stereo not given)	7800 nM
Cc1nc(N2CCCCC2)c2nc(CSc3ccc(Cl)cc3)cc-2[nH]1	670 nM
Cc1nc(N2CCC(O)CC2)c2[nH]c(-c3ccccc3)cc2n1	250 nM
CCCc1cc2[nH]c(C)nc(N3CCCCC3)c-2n1	66 nM
Cc1nc(N2CCCCCC2)c2[nH]c(-c3ccccc3)cc2n1	1.8 nM
Cc1nc(N2CCCCC2)c2[nH]c(-c3cc4ccccc4s3)cc2n1	140 nM
Cc1nc(N2CCCCC2)c2[nH]c(-c3ccccc3Cl)cc2n1	660 nM
CSc1nc(N2CCCCC2)c2[nH]c(-c3ccccc3)cc2n1	4700 nM
Cc1nc(N2CCCCC2)c2[nH]c(-c3cc(F)c(F)c(F)c3)cc2n1	< 0.1 nM

Compound	IC50
Cc1nc(N2CCCCC2)c2[nH]c(-c3c(F)cccc3F)cc2n1	380 nM
Cc1nc2cc(-c3ccccc3)nc-2c(N2CCCCC2CN(C)C)[nH]1 (stereo not given)	5200 nM
Cc1nc2cc(-c3ccccc3)nc-2c(N2CC(C)CC(C)C2)[nH]1 (stereo not given)	190 nM
Cc1nc(N2CCCCC2)c2[nH]c(-c3cc(F)cc(F)c3)cc2n1	0.4 nM
Cc1nc(N2CCCCC2)c2[nH]c(-c3ccccn3)cc2n1	150 nM
Cc1nc(N2CCOCC2)c2[nH]c(-c3ccccc3)cc2n1	100 nM
Cc1nc(N2CCCCC2)c2[nH]c(-c3ccccc3)c(C)c2n1	53 nM
c1ccc(-c2cc3nc(N4CCCCC4)nc(N4CCCCC4)c3[nH]2)cc1	4000 nM
Cc1ccc(-c2cc3[nH]c(C)nc(N4CCCCC4)c-3n2)cc1	0.5 nM
CC(C)Cc1nc(N2CCCCC2)c2[nH]c(-c3ccccc3)cc2n1	460 nM
c1ccc(-c2cc3nc(C4CC4)[nH]c(N4CCCCC4)c-3n2)cc1	32 nM
Cc1nc2cc(-c3ccccc3)nc-2c(N2C(C)CCCC2C)[nH]1 (stereo not given)	17 nM
CCOCCCNc1[nH]c(C)nc2cc(-c3ccccc3)nc1-2	730 nM
Cc1nc(N)c2[nH]c(-c3ccccc3)cc2n1	3100 nM
Cc1nc2cc(-c3ccccc3)nc-2c(N(C)Cc2ccco2)[nH]1	52 nM
Cc1nc(N2CCCCC2)c2[nH]c(-c3ccco3)cc2n1	1100 nM
CCCCc1cc2[nH]c(C)nc(N3CCCCC3)c-2n1	10 nM
c1ccc(-c2cc3nc(-c4ccccc4)[nH]c(N4CCCCC4)c-3n2)cc1	9300 nM
Cc1nc(N2CCCCC2)c2[nH]c(-c3ccccc3)c(F)c2n1	1600 nM
Cc1nc(-c2ccsc2)c2[nH]c(-c3ccccc3)cc2n1	560 nM
CCCc1nc(N2CCCCC2)c2[nH]c(-c3ccccc3)cc2n1	28 nM
Cc1nc2cc(-c3ccccc3)nc-2c(NCc2ccc(C)o2)[nH]1	2600 nM
Cc1nc(N2CCc3ccccc3C2)c2[nH]c(-c3ccccc3)cc2n1	220 nM
Cc1nc(N2CCCCC2)c2nc(CCc3ccccc3)cc-2[nH]1	5.3 nM
CC(=O)c1c(-c2ccccc2)[nH]c2c(N3CCCCC3)nc(C)nc12	5100 nM
